Screening results: PubChem, several laboratories
Hits are enriched below; roughly 5.1% of the tested compounds scored in any of these assays.
ERa coact inh: ER-alpha (human) coactivator binding inhibition. P03372. TR-FRET ER-alpha LBD / SRC-1 peptide, estradiol-bound. AID 629. inhibition, % at 25.6 µM. 86,000 compounds, 1.7% hits; in the data active = inhibition above about 50%;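 also: 0% = receptor plus peptide control and 100% = peptide only without receptor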
SF-1 act: activators of human nuclear receptor SF-1 | 65,000 compounds, 1.9% hits | Q13285 | activation, % at 10 µM | CHO-K1 Gal4-SF-1 LBD luciferase reporter; % increase over DMSO SF-1-specific signal;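 active = activation above the mean activation of all tested compounds plus 3 SD, cut at about 50% in these data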
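Assay system: CHO-K1 cells co-transfected with Gal4 DBD–human SF-1 LBD, 5xGal4 luciferase reporter / Input: 4,000 cells per well / Incubation: 20 h compound exposure at 37 °C after 1 h cell settling / Detection: SteadyLite luciferase luminescence / Control set: DMSO negative control and −SF1 background wells / Replication: one test per compound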
RORA act: activates the human nuclear receptor RORA. P35398. CHO-K1 Gal4-RORA LBD luciferase reporter, luminescence; percent increase over mock-subtracted basal signal. activation, % at 10 µM. 65,000 compounds, 1.5% hits;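 active = activation above the mean of all tested compounds plus 3 SD, cut at about 49% in these data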;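 also: 0% = DMSO-treated RORA cells and 100% = added signal equal to DMSO minus mock-transfected cells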
ERb coact inh: ER-beta (human) coactivator binding inhibition | TR-FRET ER-beta LBD / SRC1-Cy5 peptide binding; receptor agonist-loaded with 1 µM estradiol | 86,000 compounds, 1.3% hits | inhibition, % at 25.6 µM;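 active = compounds whose percent inhibition of the receptor-coactivator binding signal exceeds about 50% in the single-dose screen, limit read from the data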;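 also: 0% = receptor plus peptide wells without compound and 100% = peptide-only wells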
BAP1 inh: blocks human BAP1 ubiquitin-AMC hydrolysis | AID 436 | recombinant BAP1, Ub-AMC hydrolysis fluorescence kinetic; stronger effect = lower value | calls only at 20 µM | Q92560 | 72,000 compounds, 0.48% hits;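 active = activity remaining at or below 50% of control, provided the compound also passes the data quality filters; inactive = the rest, including low values that fail the filters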;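 also: 100% = DMSO wells rate and 0% = substrate alone blank rate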
Target sequence (Q92560 whole entry, looked up): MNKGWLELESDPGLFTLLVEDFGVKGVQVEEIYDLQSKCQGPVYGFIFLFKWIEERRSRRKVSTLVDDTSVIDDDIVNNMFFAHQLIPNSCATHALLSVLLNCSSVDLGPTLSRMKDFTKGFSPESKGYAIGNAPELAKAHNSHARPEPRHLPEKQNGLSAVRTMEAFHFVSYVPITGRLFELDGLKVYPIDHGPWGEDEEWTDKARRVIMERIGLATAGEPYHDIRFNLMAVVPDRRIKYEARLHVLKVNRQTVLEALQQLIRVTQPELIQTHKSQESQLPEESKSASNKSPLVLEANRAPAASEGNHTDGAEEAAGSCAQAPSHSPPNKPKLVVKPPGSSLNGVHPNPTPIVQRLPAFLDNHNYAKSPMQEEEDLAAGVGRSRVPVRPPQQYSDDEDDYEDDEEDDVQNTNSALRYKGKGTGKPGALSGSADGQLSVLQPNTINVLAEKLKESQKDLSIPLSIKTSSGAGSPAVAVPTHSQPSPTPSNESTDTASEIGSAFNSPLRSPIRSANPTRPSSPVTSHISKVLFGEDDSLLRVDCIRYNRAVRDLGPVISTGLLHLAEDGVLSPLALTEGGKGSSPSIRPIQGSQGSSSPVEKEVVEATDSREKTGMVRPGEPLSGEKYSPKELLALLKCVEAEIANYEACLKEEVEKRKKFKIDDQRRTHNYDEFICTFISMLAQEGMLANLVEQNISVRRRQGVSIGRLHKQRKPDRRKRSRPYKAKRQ
ERa coact pot: enhances coactivator binding to human estrogen receptor alpha | P03372 | TR-FRET ERalpha-LBD/SRC-Cy5 coactivator binding, 2 h; 100 = basal binding, no effect | coactivator binding (% of control), % at 25.6 µM | 86,000 compounds, 1.3% hits | AID 639; in the data active = activity above about 200%;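 also: binding measured in presence of low estradiol as agonist stimulus; 0% = peptide alone without receptor and 100% = receptor with peptide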
* marks the source's active call; other numbers are inactive results; i = inactive; . = not tested or not shown; [ ] = remark or other dose.

SMILES | ERa coact inh | SF-1 act | RORA act | ERb coact inh | BAP1 inh | ERa coact pot
Cc1ccc(Cn2ncc3c(N4CCOCC4)ncnc32)cc1 | -2 | 0 | 1 | -3 | i | 115
CC(C)(C)c1ccc(C(=O)Nc2ccc(NC(=O)c3ccco3)cc2)cc1 | 17 | . | . | 16 | . | 112
CC(C)CNC(=O)c1cccc(NC(=O)c2ccc(NC(=O)c3ccco3)cc2)c1 | 38 | 18 | 5 | 21 | i | 230*[fluorescence artefact?]
O=C(CSc1nc2ccccc2c(=O)n1-c1ccccc1)c1ccc(F)cc1 | . | . | . | . | i | .
Cc1ccc(-c2nnc(CSc3nc4cc5c(cc4cc3C)OCO5)o2)cc1 | 77*[fluorescence artefact?] | 4 | 5 | 60* | . | 206*[fluorescence artefact?]
O=C(Nc1nc(-c2nc3ccccc3s2)cs1)c1ccc(S(=O)(=O)N2CCCCCC2)cc1 | . | . | . | . | i | .
CCCC(=O)Nc1ccc(Br)cn1 | 9 | . | . | -6 | . | 99
O=C(Nc1ccc(N2CCCC2)cc1)C(Cl)c1ccccc1 (configuration not stated) | 59* | . | . | 50* | . | 47
Cc1occc1C(=O)Nc1nccs1 | -16 | 4 | 8 | 5 | i | 85
NC(=O)c1cc2cc([N+](=O)[O-])ccc2oc1=Nc1cccc(F)c1 | . | . | . | . | i | .
COc1ccccc1OCC(=O)Nc1cccc(-c2nc3ccccc3o2)c1 | 36 | 61* | 20 | 14 | i | 73
Cc1cc(NC(=O)CSc2nc3c(sc4ccccc43)c(=O)n2CCc2ccccc2)n[nH]1 | 50*[fluorescence artefact?] | . | . | 37 | . | 131
Cc1ccc2cc(CCNS(=O)(=O)c3ccc(F)cc3)c(=O)[nH]c2c1 | 3 | 15 | 18 | -3 | i | 216*
Cc1cc(C)n(CCc2nc3c4ccccc4nc(SCc4ccc(C#N)cc4)n3n2)n1 | 59*[fluorescence artefact?] | 6 | -24 | 33 | i | 95
CC(=O)C1=C(O)C=C(c2ccco2)CC1c1ccco1 (configuration not stated) | 17 | -12 | -4 | 50*[fluorescence artefact?] | i | 86
COc1ccc(Cn2cc3c(-c4ccc(F)cc4)nnc-3c3cc(OC)c(OC)cc32)cc1 | 49 | . | . | 34 | . | 262*[fluorescence artefact?]
CC1=CC2(O)OCCN(CCO)C2=CC1=O (configuration not stated) | 78*[fluorescence artefact?] | . | . | 86*[fluorescence artefact?] | . | 25
CC(C)(C)C1CCc2[nH]c3ccccc3c(=O)c2C1 (configuration not stated) | 3 | 56* | 98* | -1 | i | 107
COc1ccc(C(=O)N2c3ccccc3C(N(C(C)=O)c3ccccc3)CC2C)cc1 (configuration not stated) | . | . | . | . | i | .
CCOC(=O)c1oc2ccccc2c1NC(=O)COc1cccc(OC)c1 | -1 | -4 | 2 | 5 | i | 111
O=C(Nc1c2c(nn1-c1ccc(Oc3ccccc3)cc1)CSC2)c1ccco1 | . | . | . | . | i | .
O=C(Nc1cccc(-c2cn3ccsc3n2)c1)c1ccccc1 | -9 | 27 | 49* | -6 | i | 91
CCS(=O)(=O)Nc1cc(-c2nc3cccnc3s2)ccc1C | -12 | 71* | 32 | -3 | i | 122
COc1ccc(-c2nc3c(Br)c(N)c(Br)cc3o2)cc1 | 27 | 73* | 6 | 7 | . | 103
O=C(Nc1ccc2oc(-c3ccncc3)nc2c1)c1c(F)c(F)c(F)c(F)c1F | 22 | 11 | -9 | 11 | . | 266*
SMILES | ERa coact inh | SF-1 act | RORA act | ERb coact inh | BAP1 inh | ERa coact pot
COc1cc2c(=O)n(Cc3ccccc3)c(=O)n(CC(=O)NCc3ccco3)c2cc1OC | 37 | 1 | -17 | 4 | i | 349*[fluorescence artefact?]
CCCOc1ccc(C(=O)CCN2CCOCC2)cc1 | . | . | . | . | i | .
COc1ccc(C2=Nn3c(nnc3-c3cccnc3)SC2)cc1 | -10 | 0 | -11 | 58*[fluorescence artefact?] | i | 99
Nc1nnc(-c2ccncc2)s1 | 6 | 3 | -1 | 7 | . | 113
COc1ccccc1Nc1ncc(-c2cccs2)s1 | . | 95* | 34 | . | i | .
CN1CC=C2C(C#N)=C(N)C(C#N)(C#N)C(CCc3ccccc3)C2C1 (configuration not stated) | 1 | 8 | 4 | 0 | i | 93
CSc1ccccc1NC(=O)c1ccccc1N(Cc1ccccc1)S(C)(=O)=O | -4 | . | . | 59* | . | 107
